From ChEMBL document CHEMBL1126585, “Effect of N-methyl substitution of the peptide bonds in luteinizing hormone-releasing hormone agonists” (J Med Chem, 1993)
Square brackets hold non-standard residues; d marks the D form. Peptide text beside a SMILES is read from it. 1Nal = N[C@@H](Cc1cccc2ccccc12)C(=O)O; NMeF = CN[C@@H](Cc1ccccc1)C(=O)O; pGlu = O=C1CC[C@@H](C(=O)O)N1; NMeS = CN[C@@H](CO)C(=O)O

Columns and labels:
[1] = Clearance in rat after iv dose (100 ug/kg); assay type: ADME, organism-based; conditions: in vivo, 0.1 mg/kg
Outline: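 Castrate male rats given 100 μg/kg iv bolus; blood sampled over 6 h with EDTA anticoagulant. Plasma levels by RIA with antibody recognizing C-terminal Leu-Arg-Pro-NHEt or Leu-Arg-Pro-GlyNH₂ (rabbit antisera C-402 with [125I-Tyr⁵]leuprolide tracer, or 5328W with [125I-Tyr⁵,DLys⁶]LHRH). AUC by trapezoidal rule; whole-body clearance = dose/AUC, mL/min per kg.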

chymotrypsin = experiment: Chymotrypsin degradation half-life was determined; assay type: ADME
Rattus norvegicus [2] = species: Rattus norvegicus; experiment: Intestinal stability against rat jejunum sac, activity is expressed as T1/2; assay type: functional
Outline: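 Rat jejunal sac in vitro; T1/2 taken as time, in min, for lumenal compound concentration to fall by 50%.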

Rattus norvegicus [3] = species: Rattus norvegicus; experiment: Tested in vitro for LH release from cultured rat pituitary cells, activity is expressed as pD2 value; assay type: functional, Pituitary gland cell
Outline: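 Cultured rat pituitary cells; LH release measured across agonist concentrations; pD2 = negative log of agonist concentration giving 50% of maximal LH release.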

Rattus norvegicus [4] = species: Rattus norvegicus; experiment: In vitro for LH release inhibition from cultured rat pituitary cells, activity is expressed as pA2 value; assay type: functional, cell-based; conditions: Pituitary gland cell, read-out: pA2 (converted)
Outline: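 Cultured rat pituitary cells releasing LH in response to agonist; pA2 = negative log of antagonist concentration requiring 2-fold more agonist for LH release.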

| clearance [1] [mL/min/kg] | half-life (chymotrypsin) [min] | SMILES | T1/2 (Rattus norvegicus [2]) [min] | pD2 (Rattus norvegicus [3]) | Kb (Rattus norvegicus [4]) [nM] |
| --- | --- | --- | --- | --- | --- |
| 8.2 | > 60 | CCNC(=O)[C@@H]1CCCN1C(=O)[C@H](CCCN=C(N)N)NC(=O)[C@H](CC(C)C)NC(=O)[C@@H](CC(C)C)NC(=O)[C@H](Cc1ccc(O)cc1)N(C)C(=O)[C@H](CO)NC(=O)[C@H](Cc1c[nH]c2ccccc12)NC(=O)[C@H](Cc1cnc[nH]1)NC(=O)[C@@H]1CCC(=O)N1 |  |  |  |
| 9 | 1 | CCNC(=O)[C@@H]1CCCN1C(=O)[C@H](CCCNC(=N)N)NC(=O)[C@H](CC(C)C)NC(=O)[C@@H](CC(C)C)NC(=O)[C@H](Cc1ccc(O)cc1)NC(=O)[C@H](CO)NC(=O)[C@H](Cc1c[nH]c2ccccc12)NC(=O)[C@H](Cc1c[nH]cn1)NC(=O)[C@@H]1CCC(=O)N1 [LEUPROLIDE] | 4 |  |  |
| 3.4 | > 60 | CC(C)C[C@H](NC(=O)[C@@H](Cc1ccc2ccccc2c1)NC(=O)[C@H](Cc1ccc(O)cc1)N(C)C(=O)[C@H](CO)NC(=O)[C@H](Cc1c[nH]c2ccccc12)NC(=O)[C@H](Cc1c[nH]cn1)NC(=O)[C@@H]1CCC(=O)N1)C(=O)N[C@@H](CCCN=C(N)N)C(=O)N1CCC[C@H]1C(=O)NCC(N)=O | 33 | 10.95 |  |
| 3.87 |  | CC(C)C[C@H](NC(=O)[C@@H](Cc1ccc2ccccc2c1)NC(=O)[C@H](Cc1ccc(O)cc1)NC(=O)[C@H](CO)NC(=O)[C@H](Cc1c[nH]c2ccccc12)NC(=O)[C@H](Cc1c[nH]cn1)NC(=O)[C@@H]1CCC(=O)N1)C(=O)N(C)[C@@H](CCCN=C(N)N)C(=O)N1CCC[C@H]1C(=O)NCC(N)=O |  |  | 11.2 |
| 5.5 | 0.5 | CC(C)C[C@H](NC(=O)[C@@H](Cc1ccc2ccccc2c1)NC(=O)[C@H](Cc1ccc(O)cc1)NC(=O)[C@H](CO)NC(=O)[C@H](Cc1c[nH]c2ccccc12)NC(=O)[C@H](Cc1cnc[nH]1)NC(=O)[C@@H]1CCC(=O)N1)C(=O)N[C@@H](CCCNC(=N)N)C(=O)N1CCC[C@H]1C(=O)NCC(N)=O [NAFARELIN] |  | 11.05 |  |
|  |  | CCNC(=O)[C@@H]1CCCN1C(=O)[C@H](CCCN=C(N)N)NC(=O)[C@H](CC(C)C)NC(=O)[C@@H](CC(C)C)N(C)C(=O)[C@H](Cc1ccc(O)cc1)NC(=O)[C@H](CO)NC(=O)[C@H](Cc1c[nH]c2ccccc12)NC(=O)[C@H](Cc1c[nH]cn1)NC(=O)[C@@H]1CCC(=O)N1 | 54 | 9.61 |  |
| 16.9 | > 60 | CCNC(=O)[C@@H]1CCCN1C(=O)[C@H](CCCN=C(N)N)NC(=O)[C@H](CC(C)C)NC(=O)[C@@H](CC(C)C)NC(=O)[C@H](Cc1ccc(O)cc1)NC(=O)[C@H](CO)N(C)C(=O)[C@H](Cc1c[nH]c2ccccc12)NC(=O)[C@H](Cc1c[nH]cn1)NC(=O)[C@@H]1CCC(=O)N1 ([pGlu]HW[NMeS]Y[dL]LRP-NHEt) | > 90 |  |  |
| 7.16 | 7 | CCNC(=O)[C@@H]1CCCN1C(=O)[C@H](CCCN=C(N)N)NC(=O)C(CC(C)C)NC(=O)C(CC(C)C)NC(=O)[C@H](Cc1ccc(O)cc1)NC(=O)[C@H](CO)NC(=O)[C@H](Cc1c[nH]c2ccccc12)NC(=O)[C@H](Cc1c[nH]cn1)N(C)C(=O)[C@@H]1CCC(=O)N1 (stereo in doubt) |  |  |  |
| 8.3 | 1 | CCNC(=O)[C@@H]1CCCN1C(=O)[C@H](CCCN=C(N)N)NC(=O)[C@H](CC(C)C)N(C)C(=O)[C@@H](CC(C)C)NC(=O)[C@H](Cc1ccc(O)cc1)NC(=O)[C@H](CO)NC(=O)[C@H](Cc1c[nH]c2ccccc12)NC(=O)[C@H](Cc1c[nH]cn1)NC(=O)[C@@H]1CCC(=O)N1 | 4.1 | 10.45 |  |
| 14.4 | > 60 | CCNC(=O)[C@@H]1CCCN1C(=O)[C@H](CCCN=C(N)N)NC(=O)[C@H](CC(C)C)NC(=O)[C@@H](CC(C)C)NC(=O)[C@H](Cc1ccc(O)cc1)NC(=O)[C@H](CO)NC(=O)[C@H](Cc1cccc2ccccc12)N(C)C(=O)[C@H](Cc1c[nH]cn1)NC(=O)[C@@H]1CCC(=O)N1 | 44 |  | 257 |
| 28.8 |  | CCNC(=O)[C@@H]1CCCN1C(=O)[C@H](CCCN=C(N)N)NC(=O)[C@H](CC(C)C)NC(=O)[C@@H](Cc1c[nH]c2ccccc12)NC(=O)[C@H](Cc1ccc(O)cc1)NC(=O)[C@H](CO)NC(=O)[C@H](Cc1c[nH]c2ccccc12)NC(=O)[C@H](Cc1ccccc1)NC(=O)[C@@H]1CCC(=O)N1 ([pGlu]FWSY[dW]LRP-NHEt) | 10.8 |  |  |
|  |  | CC(C)C[C@H](NC(=O)[C@@H](Cc1ccc2ccccc2c1)NC(=O)[C@H](Cc1ccc(O)cc1)NC(=O)[C@H](CO)NC(=O)[C@H](Cc1c[nH]c2ccccc12)NC(=O)[C@H](Cc1ccccc1)N(C)C(=O)[C@@H]1CCC(=O)N1)C(=O)N[C@@H](CCCN=C(N)N)C(=O)N1CCC[C@H]1C(=O)NCC(N)=O |  |  | 1.58 |
|  | 1 | CCNC(=O)[C@@H]1CCCN1C(=O)[C@H](CCCN=C(N)N)N(C)C(=O)[C@H](CC(C)C)NC(=O)[C@@H](CC(C)C)NC(=O)[C@H](Cc1ccc(O)cc1)NC(=O)[C@H](CO)NC(=O)[C@H](Cc1c[nH]c2ccccc12)NC(=O)[C@H](Cc1c[nH]cn1)NC(=O)[C@@H]1CCC(=O)N1 | 6.6 | 7 |  |
| 16.4 |  | CCNC(=O)[C@@H]1CCCN1C(=O)[C@H](CCCN=C(N)N)NC(=O)[C@H](CC(C)C)NC(=O)[C@@H](Cc1c[nH]c2ccccc12)NC(=O)[C@H](Cc1ccc(O)cc1)NC(=O)[C@H](CO)NC(=O)[C@H](Cc1c[nH]c2ccccc12)NC(=O)[C@H](Cc1cnc[nH]1)N(C)C(=O)[C@@H]1CCC(=O)N1 |  |  | 5.5 |
| 9.77 | 1 | CC(C)C[C@H](NC(=O)[C@@H](CC(C)C)NC(=O)[C@H](Cc1ccc(O)cc1)NC(=O)[C@H](CO)NC(=O)[C@H](Cc1c[nH]c2ccccc12)NC(=O)[C@H](Cc1c[nH]cn1)NC(=O)[C@@H]1CCC(=O)N1)C(=O)N[C@@H](CCCN=C(N)N)C(=O)N1CCC[C@H]1C(=O)N(C)CC(N)=O | 8.4 | 8.73 |  |
| 21 | 1 | CCNC(=O)[C@@H]1CCCN1C(=O)[C@H](CCCN=C(N)N)NC(=O)[C@H](CC(C)C)NC(=O)[C@@H](CC(C)C)N(C)C(=O)[C@H](Cc1ccc(O)cc1)NC(=O)[C@H](CO)NC(=O)[C@H](Cc1c[nH]c2ccccc12)NC(=O)[C@H](Cc1cnc[nH]1)NC(=O)[C@@H]1CCC(=O)N1 |  |  |  |
| 31 | 6 | CCNC(=O)[C@@H]1CCCN1C(=O)[C@H](CCCN=C(N)N)NC(=O)C(CC(C)C)NC(=O)C(CC(C)C)NC(=O)[C@H](Cc1ccc(O)cc1)NC(=O)[C@H](CO)NC(=O)[C@H](Cc1c[nH]c2ccccc12)NC(=O)[C@H](Cc1ccccc1)N(C)C(=O)[C@@H]1CCC(=O)N1 (stereo in doubt) | 18 |  | 29.5 |
| 28.4 | > 15 | CCNC(=O)[C@@H]1CCCN1C(=O)[C@H](CCCN=C(N)N)NC(=O)[C@H](CC(C)C)NC(=O)[C@@H](CC(C)C)NC(=O)[C@H](Cc1ccc(O)cc1)NC(=O)[C@H](CO)NC(=O)[C@H](Cc1cccc2ccccc12)NC(=O)[C@H](Cc1c[nH]cn1)NC(=O)[C@@H]1CCC(=O)N1 ([pGlu]H[1Nal]SY[dL]LRP-NHEt) | 25 |  |  |
| 27.6 | > 60 | CC(C)C[C@H](NC(=O)[C@@H](Cc1ccc2ccccc2c1)NC(=O)[C@H](Cc1ccc(O)cc1)NC(=O)[C@H](CO)N(C)C(=O)[C@H](Cc1c[nH]c2ccccc12)NC(=O)[C@H](Cc1c[nH]cn1)NC(=O)[C@@H]1CCC(=O)N1)C(=O)N[C@@H](CCCN=C(N)N)C(=O)N1CCC[C@H]1C(=O)NCC(N)=O | 47 | 11.3 |  |
| 44.5 | 3.7 | CCNC(=O)[C@@H]1CCCN1C(=O)[C@H](CCCN=C(N)N)NC(=O)[C@H](CC(C)C)NC(=O)[C@@H](Cc1c[nH]c2ccccc12)NC(=O)[C@H](Cc1ccc(O)cc1)NC(=O)[C@H](CO)NC(=O)[C@H](Cc1c[nH]c2ccccc12)NC(=O)[C@H](Cc1ccccc1)N(C)C(=O)[C@@H]1CCC(=O)N1 ([pGlu][NMeF]WSY[dW]LRP-NHEt) | 44.4 |  |  |
